Results taken from ChEMBL document CHEMBL1136943, “Nocathiacin analogs: Synthesis and antibacterial activity of novel water-soluble amides” (Bioorg Med Chem Lett, 2009).
≈ marks a conversion by molar mass, not a printed value.

Assays:
Staphylococcus aureus [1] = assay: Antibacterial activity against Staphylococcus aureus infected iv bid dosed mouse model assessed as reduction of colony forming unit in kidney; assay type: functional
In short: (§1)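 Systemic S. aureus infection mouse model (SATOA). Compounds were given iv; […]. Kidney bacterial burden (cfu) was compared with untreated control. ED99 is the dose giving a reduction of at least 2 log10 cfu in kidney burden.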

Staphylococcus aureus [2] = assay: Antibacterial activity against Staphylococcus aureus MB2865 in liquid culture by turbidity method; assay type: functional
In short: (§2)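 MIC is the lowest concentration giving 100% inhibition of bacterial growth in liquid culture, read by turbidity.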

Streptococcus pneumoniae = assay: Antibacterial activity against Streptococcus pneumoniae CL2883 in liquid culture by turbidity method; assay type: functional; in short: as §2
Enterococcus faecalis [3] = assay: Antibacterial activity against Enterococcus faecalis C21560 in liquid culture by turbidity method; assay type: functional; in short: as §2
Staphylococcus aureus [4] = assay: Antibacterial activity against Staphylococcus aureus infected in mouse model assessed as reduction of >= 2 log 10 cfu kidney burden; assay type: functional; in short: as §1
[5] = target: T1, Type-2 angiotensin II receptor (Homo sapiens, UniProt P50052); assay: Inhibition of AT2 receptor
T1 sequence (P50052 whole entry): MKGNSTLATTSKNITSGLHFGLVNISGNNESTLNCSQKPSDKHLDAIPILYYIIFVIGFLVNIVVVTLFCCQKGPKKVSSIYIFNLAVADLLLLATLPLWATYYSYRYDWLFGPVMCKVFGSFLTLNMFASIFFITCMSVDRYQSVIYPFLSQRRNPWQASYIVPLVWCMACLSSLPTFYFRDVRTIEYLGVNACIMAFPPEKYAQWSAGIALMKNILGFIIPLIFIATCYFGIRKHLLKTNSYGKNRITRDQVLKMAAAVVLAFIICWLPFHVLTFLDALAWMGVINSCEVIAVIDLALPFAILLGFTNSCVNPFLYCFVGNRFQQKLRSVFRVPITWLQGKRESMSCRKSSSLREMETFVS
In short: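 AT2 IC50 derived from four dose levels per compound, following a published protocol.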

Staphylococcus aureus [6] = assay: Antibacterial activity against methicillin-resistant Staphylococcus aureus; assay type: functional
In short: (§3)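 MIC taken as the lowest concentration giving 100% inhibition of bacterial growth in liquid culture, judged by turbidity.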

Enterococcus = assay: Antibacterial activity against vancomycin-resistant Enterococcus; assay type: functional; in short: as §3
Staphylococcus aureus [7] = assay: Antibacterial activity against methicillin-resistant Staphylococcus aureus COL infected mouse thigh model assessed as reduction of bacterial load at 1 mg/kg, iv, bid after 24 hrs; assay type: functional
In short: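 Mouse MRSA COL thigh infection, 4 mice per group. Test article given intravenously, 0.2 ml, twice daily. Thighs harvested aseptically 24 h after challenge. Bacterial load compared with untreated controls as log reduction over 24 h.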

[8] = Plasma clearance in rat at 1 mg/kg, iv; assay type: ADME, organism-based; parameters: dose 1 mg/kg, route intravenous
In short: (§4)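 Single iv dose of 1 mg/kg in EtOH/PEG400/H2O (10:15:75). Clearance was measured in plasma, with steady-state volume of distribution and terminal half-life derived.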

[9] = Plasma clearance in dog at 1 mg/kg, iv; assay type: ADME, organism-based, Canis lupus familiaris; parameters: dose 1 mg/kg, route intravenous; in short: as §4
[10] = Plasma clearance in monkey at 1 mg/kg, iv; assay type: ADME, organism-based, Macaca mulatta; parameters: dose 1 mg/kg, route intravenous; conditions: rhesus monkey; in short: as §4
[11] = Volume of distribution in steady state in mouse at 1 mg/kg, iv; assay type: ADME, organism-based; parameters: dose 1 mg/kg, route intravenous; conditions: in vivo, read-out: Vdss; in short: as §4
[12] = Volume of distribution in steady state in rat at 1 mg/kg, iv; assay type: ADME, organism-based; parameters: dose 1 mg/kg, route intravenous; conditions: in vivo, read-out: Vdss; in short: as §4
[13] = Volume of distribution in steady state in dog at 1 mg/kg, iv; assay type: ADME, organism-based, Canis lupus familiaris; parameters: dose 1 mg/kg, route intravenous; conditions: in vivo, read-out: Vdss; in short: as §4
[14] = Volume of distribution in steady state in monkey at 1 mg/kg, iv; assay type: ADME, organism-based, Macaca mulatta; parameters: dose 1 mg/kg, route intravenous; conditions: rhesus monkey, in vivo, read-out: Vdss; in short: as §4
[15] = Terminal half life in mouse at 1 mg/kg, iv; assay type: ADME, organism-based; parameters: dose 1 mg/kg, route intravenous; conditions: in vivo, read-out: beta t1/2 (converted); in short: as §4
[16] = Terminal half life in rat at 1 mg/kg, iv; assay type: ADME, organism-based; parameters: dose 1 mg/kg, route intravenous; conditions: in vivo, read-out: beta t1/2 (converted); in short: as §4
[17] = Terminal half life in dog at 1 mg/kg, iv; assay type: ADME, organism-based, Canis lupus familiaris; parameters: dose 1 mg/kg, route intravenous; conditions: in vivo, read-out: beta t1/2 (converted); in short: as §4
[18] = Terminal half life in monkey at 1 mg/kg, iv; assay type: ADME, organism-based, Macaca mulatta; parameters: dose 1 mg/kg, route intravenous; conditions: rhesus monkey, in vivo, read-out: beta t1/2 (converted); in short: as §4
Cytochrome P450 2C9 = Cytochrome P450 2C9 (Homo sapiens, UniProt P11712); assay: Inhibition of CYP2C9; assay type: ADME
Cytochrome P450 2D6 = Cytochrome P450 2D6 (Homo sapiens, UniProt P10635); assay: Inhibition of CYP2D6; assay type: ADME
Cytochrome P450 3A4 = Cytochrome P450 3A4 (Homo sapiens, UniProt P08684); assay: Inhibition of CYP3A4; assay type: ADME
Cytochrome P450 2C8 = target: T2, Cytochrome P450 2C8 (Homo sapiens, UniProt P10632); assay: Inhibition of CYP2C8; assay type: ADME
T2 sequence (P10632 whole entry): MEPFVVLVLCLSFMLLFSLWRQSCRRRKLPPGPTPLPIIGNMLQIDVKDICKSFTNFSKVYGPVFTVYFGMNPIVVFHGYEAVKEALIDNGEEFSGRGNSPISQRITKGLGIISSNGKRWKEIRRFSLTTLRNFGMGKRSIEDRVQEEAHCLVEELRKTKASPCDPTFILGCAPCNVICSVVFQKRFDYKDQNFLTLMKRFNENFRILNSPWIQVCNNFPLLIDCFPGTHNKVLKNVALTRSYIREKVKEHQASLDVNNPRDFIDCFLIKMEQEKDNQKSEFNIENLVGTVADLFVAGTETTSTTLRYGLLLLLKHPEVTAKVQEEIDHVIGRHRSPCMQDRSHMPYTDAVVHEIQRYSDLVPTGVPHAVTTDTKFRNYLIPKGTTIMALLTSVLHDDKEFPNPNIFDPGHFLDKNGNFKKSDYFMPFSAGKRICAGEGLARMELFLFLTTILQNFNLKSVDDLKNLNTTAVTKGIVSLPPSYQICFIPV

[19] = target: T3, Nuclear receptor subfamily 1 group I member 2 (Homo sapiens, UniProt O75469); assay: Activity at human PXR
T3 sequence (O75469 whole entry): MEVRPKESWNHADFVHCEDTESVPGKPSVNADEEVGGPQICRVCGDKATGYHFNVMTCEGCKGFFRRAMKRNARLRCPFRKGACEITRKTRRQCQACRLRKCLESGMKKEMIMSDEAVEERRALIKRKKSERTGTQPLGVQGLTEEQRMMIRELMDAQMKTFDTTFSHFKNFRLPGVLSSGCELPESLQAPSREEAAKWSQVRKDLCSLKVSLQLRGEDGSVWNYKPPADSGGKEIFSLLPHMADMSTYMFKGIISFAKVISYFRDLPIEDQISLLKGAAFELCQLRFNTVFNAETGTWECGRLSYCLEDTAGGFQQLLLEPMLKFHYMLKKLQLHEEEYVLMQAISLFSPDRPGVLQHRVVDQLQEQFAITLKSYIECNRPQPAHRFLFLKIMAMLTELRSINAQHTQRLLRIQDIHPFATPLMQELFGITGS

Cytochrome P450 1A2 = target: T4, Cytochrome P450 1A2 (Homo sapiens, UniProt P05177); assay: Inhibition of CYP1A2; assay type: ADME
T4 sequence (P05177 whole entry): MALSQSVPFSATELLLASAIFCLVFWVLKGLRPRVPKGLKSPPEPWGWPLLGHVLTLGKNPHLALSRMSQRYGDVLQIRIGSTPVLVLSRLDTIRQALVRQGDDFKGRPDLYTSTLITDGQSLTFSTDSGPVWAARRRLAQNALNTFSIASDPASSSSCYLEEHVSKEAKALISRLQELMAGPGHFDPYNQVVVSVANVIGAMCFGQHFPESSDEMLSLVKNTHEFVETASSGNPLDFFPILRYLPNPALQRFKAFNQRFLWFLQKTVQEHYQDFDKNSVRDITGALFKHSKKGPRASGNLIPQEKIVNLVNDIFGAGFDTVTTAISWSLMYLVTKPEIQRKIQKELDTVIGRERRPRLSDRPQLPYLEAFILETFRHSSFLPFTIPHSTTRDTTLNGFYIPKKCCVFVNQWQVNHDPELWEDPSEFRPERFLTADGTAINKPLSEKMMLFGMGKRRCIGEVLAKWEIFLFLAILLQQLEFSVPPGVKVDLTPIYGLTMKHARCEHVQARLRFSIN

Cytochrome P450 2C19 = Cytochrome P450 2C19 (Homo sapiens, UniProt P33261); assay: Inhibition of CYP2C19; assay type: ADME
Enterococcus faecalis [20] = assay: Antibacterial activity against Enterococcus faecalis; assay type: functional; in short: as §2

Sequence of Cytochrome P450 3A4 (P08684 whole entry): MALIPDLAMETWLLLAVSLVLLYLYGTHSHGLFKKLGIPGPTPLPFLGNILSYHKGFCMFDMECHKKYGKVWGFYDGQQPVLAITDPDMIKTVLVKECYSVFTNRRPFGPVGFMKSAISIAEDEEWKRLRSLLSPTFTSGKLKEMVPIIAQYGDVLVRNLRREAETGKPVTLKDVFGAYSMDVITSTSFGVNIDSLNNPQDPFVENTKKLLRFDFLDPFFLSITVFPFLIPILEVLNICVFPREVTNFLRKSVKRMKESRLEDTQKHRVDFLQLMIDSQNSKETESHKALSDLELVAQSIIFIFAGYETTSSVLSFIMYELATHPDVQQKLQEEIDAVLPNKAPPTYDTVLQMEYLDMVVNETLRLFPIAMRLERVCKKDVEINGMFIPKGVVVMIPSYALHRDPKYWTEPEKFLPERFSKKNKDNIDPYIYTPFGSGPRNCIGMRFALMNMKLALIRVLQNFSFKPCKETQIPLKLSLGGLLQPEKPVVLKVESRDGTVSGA
Sequence of Cytochrome P450 2C9 (P11712 whole entry): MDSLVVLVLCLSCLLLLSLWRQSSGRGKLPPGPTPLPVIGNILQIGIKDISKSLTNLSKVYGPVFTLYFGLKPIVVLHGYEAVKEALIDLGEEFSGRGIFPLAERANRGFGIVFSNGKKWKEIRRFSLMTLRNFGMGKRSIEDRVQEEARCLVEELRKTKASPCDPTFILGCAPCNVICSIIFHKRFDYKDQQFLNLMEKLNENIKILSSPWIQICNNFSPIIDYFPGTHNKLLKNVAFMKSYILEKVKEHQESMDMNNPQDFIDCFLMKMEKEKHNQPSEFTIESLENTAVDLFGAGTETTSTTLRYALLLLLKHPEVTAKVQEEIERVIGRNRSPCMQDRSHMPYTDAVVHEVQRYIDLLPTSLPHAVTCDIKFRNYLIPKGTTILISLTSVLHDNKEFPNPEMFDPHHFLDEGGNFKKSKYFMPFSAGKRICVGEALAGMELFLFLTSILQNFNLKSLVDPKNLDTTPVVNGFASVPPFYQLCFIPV
Sequence of Cytochrome P450 2C19 (P33261 whole entry): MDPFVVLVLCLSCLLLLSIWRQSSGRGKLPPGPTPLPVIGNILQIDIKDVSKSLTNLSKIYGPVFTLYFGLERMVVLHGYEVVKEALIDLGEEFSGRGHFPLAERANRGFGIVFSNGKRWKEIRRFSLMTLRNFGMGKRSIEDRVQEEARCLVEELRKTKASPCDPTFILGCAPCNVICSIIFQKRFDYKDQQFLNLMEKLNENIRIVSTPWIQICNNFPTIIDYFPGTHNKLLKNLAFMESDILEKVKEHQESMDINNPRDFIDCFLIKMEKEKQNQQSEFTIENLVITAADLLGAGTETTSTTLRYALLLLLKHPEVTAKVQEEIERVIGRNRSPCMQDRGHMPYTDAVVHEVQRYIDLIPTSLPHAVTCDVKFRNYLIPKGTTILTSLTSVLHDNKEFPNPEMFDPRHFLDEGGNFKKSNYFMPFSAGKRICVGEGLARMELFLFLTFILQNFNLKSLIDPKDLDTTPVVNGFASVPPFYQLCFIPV
Sequence of Cytochrome P450 2D6 (P10635 whole entry): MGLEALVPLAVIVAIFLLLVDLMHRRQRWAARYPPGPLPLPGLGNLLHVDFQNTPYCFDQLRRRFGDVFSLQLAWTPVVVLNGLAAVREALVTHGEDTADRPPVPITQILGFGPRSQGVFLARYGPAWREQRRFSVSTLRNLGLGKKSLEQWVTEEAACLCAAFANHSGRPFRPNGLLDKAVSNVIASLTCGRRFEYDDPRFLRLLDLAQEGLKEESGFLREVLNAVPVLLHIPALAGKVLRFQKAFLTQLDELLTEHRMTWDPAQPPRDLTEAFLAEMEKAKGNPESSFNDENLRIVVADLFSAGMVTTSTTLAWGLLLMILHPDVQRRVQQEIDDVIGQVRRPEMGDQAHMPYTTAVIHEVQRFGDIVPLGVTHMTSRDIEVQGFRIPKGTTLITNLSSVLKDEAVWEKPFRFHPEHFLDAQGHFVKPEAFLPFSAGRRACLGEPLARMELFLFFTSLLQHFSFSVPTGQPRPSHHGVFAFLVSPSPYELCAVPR

CC(=O)NC[C@H]1CN(c2ccc(N3CCOCC3)c(F)c2)C(=O)O1 [LINEZOLID]
ED99 (Staphylococcus aureus [1]): 12 mg/kg

CO/C(C)=C1/NC(=O)[C@H]([C@@H](C)O)NC(=O)c2csc(n2)-c2cc(O)c(-c3nc(C(=O)NCCNC(=O)CN(C)C)cs3)nc2-c2csc(n2)[C@@H]2COC(=O)c3c4c5c(cccc5n3O)COC(=O)[C@@H](O[C@H]3C[C@](C)(O)[C@H](N(C)C)[C@H](C)O3)[C@@H](OC4)[C@H](NC(=O)c3csc1n3)c1nc(cs1)C(=O)N2
MIC (Staphylococcus aureus [2]): 0.019 µg/mL (≈ 12.7 nM)
MIC (Streptococcus pneumoniae): 0.00059 µg/mL (≈ 0.394 nM)
MIC (Enterococcus faecalis [3]): 0.09 µg/mL (≈ 60.1 nM)
ED99 (Staphylococcus aureus [4]): 0.2 mg/kg
IC50 [5]: 0.078 µM

CO/C(C)=C1/NC(=O)[C@H]([C@@H](C)O)NC(=O)c2csc(n2)-c2cc(OC)c(-c3nc(C(=O)NCCCN4CCOCC4)cs3)nc2-c2csc(n2)[C@@H]2COC(=O)c3c4c5c(cccc5n3O)COC(=O)[C@@H](O[C@H]3C[C@](C)(O)[C@H](N(C)C)[C@H](C)O3)[C@@H](OC4)[C@H](NC(=O)c3csc1n3)c1nc(cs1)C(=O)N2
MIC (Staphylococcus aureus [2]): 0.01 µg/mL (≈ 6.62 nM)
MIC (Staphylococcus aureus [6]): 0.00095 µg/mL (≈ 0.629 nM)
MIC (Enterococcus): 0.06 µg/mL (≈ 39.7 nM)
ED99 (Staphylococcus aureus [1]): 0.27 mg/kg
IC50 [5]: 5.07 µM
Activity (Staphylococcus aureus [7]): 1.22
clearance [8]: 51.3 mL/min/kg
clearance [9]: 15.6 mL/min/kg
clearance [10]: 15 mL/min/kg
Vd [11]: 18.7 L/kg
Vd [12]: 15.5 L/kg
Vd [13]: 3.3 L/kg
Vd [14]: 1.2 L/kg
half-life [15]: 5 h
half-life [16]: 6.4 h
half-life [17]: 5.4 h
half-life [18]: 6.5 h
IC50 (Cytochrome P450 2C9): ≥ 100 µM
IC50 (Cytochrome P450 2D6): ≥ 100 µM
IC50 (Cytochrome P450 3A4): ≥ 100 µM
IC50 (Cytochrome P450 2C8): 71 µM
Activity [19]: Not Active
IC50 (Cytochrome P450 1A2): ≥ 100 µM
IC50 (Cytochrome P450 2C19): ≥ 100 µM

CO/C(C)=C1/NC(=O)[C@H]([C@@H](C)O)NC(=O)c2csc(n2)-c2cc(O)c(-c3nc(C(=O)NCCNC(=O)CN4CCOCC4)cs3)nc2-c2csc(n2)[C@@H]2COC(=O)c3c4c5c(cccc5n3O)COC(=O)[C@@H](O[C@H]3C[C@](C)(O)[C@H](N(C)C)[C@H](C)O3)[C@@H](OC4)[C@H](NC(=O)c3csc1n3)c1nc(cs1)C(=O)N2
MIC (Staphylococcus aureus [2]): 0.0038 µg/mL (≈ 2.47 nM)
MIC (Streptococcus pneumoniae): 0.00048 µg/mL (≈ 0.312 nM)
MIC (Enterococcus faecalis [3]): 0.06 µg/mL (≈ 39 nM)
ED99 (Staphylococcus aureus [4]): 0.05 mg/kg
IC50 [5]: 0.25 µM

C=C(NC(=O)c1csc(-c2nc3c(cc2O)-c2nc(cs2)C(=O)N[C@@H]([C@@H](C)O)C(=O)N/C(=C(\C)OC)c2nc(cs2)C(=O)N[C@@H]2c4nc(cs4)C(=O)N[C@@H](COC(=O)c4c5c6c(cccc6n4O)COC(=O)[C@@H](O[C@H]4C[C@](C)(O)[C@H](N(C)C)[C@H](C)O4)[C@H]2OC5)c2nc-3cs2)n1)C(N)=O [MJ347-81F4 A]
MIC (Staphylococcus aureus [2]): 0.007 µg/mL (≈ 4.87 nM)
MIC (Enterococcus faecalis [20]): 0.015 µg/mL (≈ 10.4 nM)
MIC (Streptococcus pneumoniae): 0.002 µg/mL (≈ 1.39 nM)
MIC (Enterococcus faecalis [3]): 0.03 µg/mL (≈ 20.9 nM)
